Experimental data from ChEMBL document CHEMBL4118021, “Studies of TAK1-centered polypharmacology with novel covalent TAK1 inhibitors” (Bioorg Med Chem, 2017).
Active and inactive are the calls of the source. No cut-off for these calls is given here.

Assays:
[1] = target: T-complex protein 1 subunit theta (Homo sapiens) (UniProt P50990); assay: Binding affinity to CCT8 in human NCI-H358 cells at 1 uM by mass spectrometry based pull down assay; assay type: cell-based
[2] = target: Glycogen phosphorylase, brain form (Homo sapiens) (UniProt P11216); assay: Binding affinity to PYGB in human NCI-H358 cells at 1 uM by mass spectrometry based pull down assay; assay type: cell-based
[3] = target: Eukaryotic translation initiation factor 2A (Homo sapiens) (UniProt Q9BY44); assay: Binding affinity to EIF2A in human NCI-H23 cells at 1 uM by mass spectrometry based pull down assay; assay type: cell-based
[4] = target: Glycogen synthase kinase-3 beta (Homo sapiens) (UniProt P49841); assay: Binding affinity to GSK3B in human NCI-H23 cells at 1 uM by mass spectrometry based pull down assay; assay type: cell-based
[5] = target: Tropomyosin alpha-4 chain (Homo sapiens) (UniProt P67936); assay: Binding affinity to TPM4 in human NCI-H358 cells at 1 uM by mass spectrometry based pull down assay; assay type: cell-based
Chain of Tropomyosin alpha-4 chain (Homo sapiens) (P67936 whole entry): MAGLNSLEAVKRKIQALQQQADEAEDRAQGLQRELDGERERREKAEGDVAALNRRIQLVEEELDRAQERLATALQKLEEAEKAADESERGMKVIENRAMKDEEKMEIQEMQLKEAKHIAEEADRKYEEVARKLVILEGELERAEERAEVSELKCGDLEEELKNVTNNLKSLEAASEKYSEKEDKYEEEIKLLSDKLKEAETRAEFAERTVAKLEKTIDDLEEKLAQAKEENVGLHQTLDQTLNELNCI

[6] = target: Cyclin-dependent kinase 4 (Homo sapiens) (UniProt P11802); assay: Binding affinity to CDK4 in human NCI-H358 cells at 1 uM by mass spectrometry based pull down assay; assay type: cell-based
[7] = target: Testis-expressed protein 264 (Homo sapiens) (UniProt Q9Y6I9); assay: Binding affinity to TEX264 in human NCI-H23 cells at 1 uM by mass spectrometry based pull down assay; assay type: cell-based
[8] = target: T1, 80S Ribosome (Homo sapiens) (UniProt P08865+P42677+P62753+P15880+P23396+P61247+P62701+P22090+P46782+P62081+P62241+P46781+P46783+P62280+P25398+P62277+P62263+P62841+P62244+P62249+P08708+P62269+P39019+P60866+P63220+P62266+P62847+P62851+P62854+P62979+P62857+P62273+P62861+P39023+P36578+P46777+Q02878+P18124+P62424+P62917+P32969+P27635+P62906+P62913+P30050+P26373+P40429+P50914+P61313+P18621+Q07020+Q02543+P84098+P46778+P35268+P62829+P62750+P83731+P61254+P61353+P46776+P46779+P47914+P62888+P62899+P62910+P49207+P42766+P18077+Q9Y3U8+P83881+P61927+P61513+P63173+P62891+P62945+P05388+P05386); assay: Binding affinity to RPS2 in human NCI-H358 cells at 1 uM by mass spectrometry based pull down assay; assay type: cell-based
[9] = target: Mitogen-activated protein kinase kinase kinase 20 (Homo sapiens) (UniProt Q9NYL2); assay: Binding affinity to ZAK in human NCI-H23 cells at 1 uM by mass spectrometry based pull down assay; assay type: cell-based
[10] = target: WD repeat and HMG-box DNA-binding protein 1 (Homo sapiens) (UniProt O75717); assay: Binding affinity to WDHD1 in human NCI-H23 cells at 1 uM by mass spectrometry based pull down assay; assay type: cell-based
[11] = target: E3 ubiquitin-protein ligase HUWE1 (Homo sapiens) (UniProt Q7Z6Z7); assay: Binding affinity to HUWE1 in human NCI-H358 cells at 1 uM by mass spectrometry based pull down assay; assay type: cell-based
Chain of E3 ubiquitin-protein ligase HUWE1 (Homo sapiens) (Q7Z6Z7 whole entry): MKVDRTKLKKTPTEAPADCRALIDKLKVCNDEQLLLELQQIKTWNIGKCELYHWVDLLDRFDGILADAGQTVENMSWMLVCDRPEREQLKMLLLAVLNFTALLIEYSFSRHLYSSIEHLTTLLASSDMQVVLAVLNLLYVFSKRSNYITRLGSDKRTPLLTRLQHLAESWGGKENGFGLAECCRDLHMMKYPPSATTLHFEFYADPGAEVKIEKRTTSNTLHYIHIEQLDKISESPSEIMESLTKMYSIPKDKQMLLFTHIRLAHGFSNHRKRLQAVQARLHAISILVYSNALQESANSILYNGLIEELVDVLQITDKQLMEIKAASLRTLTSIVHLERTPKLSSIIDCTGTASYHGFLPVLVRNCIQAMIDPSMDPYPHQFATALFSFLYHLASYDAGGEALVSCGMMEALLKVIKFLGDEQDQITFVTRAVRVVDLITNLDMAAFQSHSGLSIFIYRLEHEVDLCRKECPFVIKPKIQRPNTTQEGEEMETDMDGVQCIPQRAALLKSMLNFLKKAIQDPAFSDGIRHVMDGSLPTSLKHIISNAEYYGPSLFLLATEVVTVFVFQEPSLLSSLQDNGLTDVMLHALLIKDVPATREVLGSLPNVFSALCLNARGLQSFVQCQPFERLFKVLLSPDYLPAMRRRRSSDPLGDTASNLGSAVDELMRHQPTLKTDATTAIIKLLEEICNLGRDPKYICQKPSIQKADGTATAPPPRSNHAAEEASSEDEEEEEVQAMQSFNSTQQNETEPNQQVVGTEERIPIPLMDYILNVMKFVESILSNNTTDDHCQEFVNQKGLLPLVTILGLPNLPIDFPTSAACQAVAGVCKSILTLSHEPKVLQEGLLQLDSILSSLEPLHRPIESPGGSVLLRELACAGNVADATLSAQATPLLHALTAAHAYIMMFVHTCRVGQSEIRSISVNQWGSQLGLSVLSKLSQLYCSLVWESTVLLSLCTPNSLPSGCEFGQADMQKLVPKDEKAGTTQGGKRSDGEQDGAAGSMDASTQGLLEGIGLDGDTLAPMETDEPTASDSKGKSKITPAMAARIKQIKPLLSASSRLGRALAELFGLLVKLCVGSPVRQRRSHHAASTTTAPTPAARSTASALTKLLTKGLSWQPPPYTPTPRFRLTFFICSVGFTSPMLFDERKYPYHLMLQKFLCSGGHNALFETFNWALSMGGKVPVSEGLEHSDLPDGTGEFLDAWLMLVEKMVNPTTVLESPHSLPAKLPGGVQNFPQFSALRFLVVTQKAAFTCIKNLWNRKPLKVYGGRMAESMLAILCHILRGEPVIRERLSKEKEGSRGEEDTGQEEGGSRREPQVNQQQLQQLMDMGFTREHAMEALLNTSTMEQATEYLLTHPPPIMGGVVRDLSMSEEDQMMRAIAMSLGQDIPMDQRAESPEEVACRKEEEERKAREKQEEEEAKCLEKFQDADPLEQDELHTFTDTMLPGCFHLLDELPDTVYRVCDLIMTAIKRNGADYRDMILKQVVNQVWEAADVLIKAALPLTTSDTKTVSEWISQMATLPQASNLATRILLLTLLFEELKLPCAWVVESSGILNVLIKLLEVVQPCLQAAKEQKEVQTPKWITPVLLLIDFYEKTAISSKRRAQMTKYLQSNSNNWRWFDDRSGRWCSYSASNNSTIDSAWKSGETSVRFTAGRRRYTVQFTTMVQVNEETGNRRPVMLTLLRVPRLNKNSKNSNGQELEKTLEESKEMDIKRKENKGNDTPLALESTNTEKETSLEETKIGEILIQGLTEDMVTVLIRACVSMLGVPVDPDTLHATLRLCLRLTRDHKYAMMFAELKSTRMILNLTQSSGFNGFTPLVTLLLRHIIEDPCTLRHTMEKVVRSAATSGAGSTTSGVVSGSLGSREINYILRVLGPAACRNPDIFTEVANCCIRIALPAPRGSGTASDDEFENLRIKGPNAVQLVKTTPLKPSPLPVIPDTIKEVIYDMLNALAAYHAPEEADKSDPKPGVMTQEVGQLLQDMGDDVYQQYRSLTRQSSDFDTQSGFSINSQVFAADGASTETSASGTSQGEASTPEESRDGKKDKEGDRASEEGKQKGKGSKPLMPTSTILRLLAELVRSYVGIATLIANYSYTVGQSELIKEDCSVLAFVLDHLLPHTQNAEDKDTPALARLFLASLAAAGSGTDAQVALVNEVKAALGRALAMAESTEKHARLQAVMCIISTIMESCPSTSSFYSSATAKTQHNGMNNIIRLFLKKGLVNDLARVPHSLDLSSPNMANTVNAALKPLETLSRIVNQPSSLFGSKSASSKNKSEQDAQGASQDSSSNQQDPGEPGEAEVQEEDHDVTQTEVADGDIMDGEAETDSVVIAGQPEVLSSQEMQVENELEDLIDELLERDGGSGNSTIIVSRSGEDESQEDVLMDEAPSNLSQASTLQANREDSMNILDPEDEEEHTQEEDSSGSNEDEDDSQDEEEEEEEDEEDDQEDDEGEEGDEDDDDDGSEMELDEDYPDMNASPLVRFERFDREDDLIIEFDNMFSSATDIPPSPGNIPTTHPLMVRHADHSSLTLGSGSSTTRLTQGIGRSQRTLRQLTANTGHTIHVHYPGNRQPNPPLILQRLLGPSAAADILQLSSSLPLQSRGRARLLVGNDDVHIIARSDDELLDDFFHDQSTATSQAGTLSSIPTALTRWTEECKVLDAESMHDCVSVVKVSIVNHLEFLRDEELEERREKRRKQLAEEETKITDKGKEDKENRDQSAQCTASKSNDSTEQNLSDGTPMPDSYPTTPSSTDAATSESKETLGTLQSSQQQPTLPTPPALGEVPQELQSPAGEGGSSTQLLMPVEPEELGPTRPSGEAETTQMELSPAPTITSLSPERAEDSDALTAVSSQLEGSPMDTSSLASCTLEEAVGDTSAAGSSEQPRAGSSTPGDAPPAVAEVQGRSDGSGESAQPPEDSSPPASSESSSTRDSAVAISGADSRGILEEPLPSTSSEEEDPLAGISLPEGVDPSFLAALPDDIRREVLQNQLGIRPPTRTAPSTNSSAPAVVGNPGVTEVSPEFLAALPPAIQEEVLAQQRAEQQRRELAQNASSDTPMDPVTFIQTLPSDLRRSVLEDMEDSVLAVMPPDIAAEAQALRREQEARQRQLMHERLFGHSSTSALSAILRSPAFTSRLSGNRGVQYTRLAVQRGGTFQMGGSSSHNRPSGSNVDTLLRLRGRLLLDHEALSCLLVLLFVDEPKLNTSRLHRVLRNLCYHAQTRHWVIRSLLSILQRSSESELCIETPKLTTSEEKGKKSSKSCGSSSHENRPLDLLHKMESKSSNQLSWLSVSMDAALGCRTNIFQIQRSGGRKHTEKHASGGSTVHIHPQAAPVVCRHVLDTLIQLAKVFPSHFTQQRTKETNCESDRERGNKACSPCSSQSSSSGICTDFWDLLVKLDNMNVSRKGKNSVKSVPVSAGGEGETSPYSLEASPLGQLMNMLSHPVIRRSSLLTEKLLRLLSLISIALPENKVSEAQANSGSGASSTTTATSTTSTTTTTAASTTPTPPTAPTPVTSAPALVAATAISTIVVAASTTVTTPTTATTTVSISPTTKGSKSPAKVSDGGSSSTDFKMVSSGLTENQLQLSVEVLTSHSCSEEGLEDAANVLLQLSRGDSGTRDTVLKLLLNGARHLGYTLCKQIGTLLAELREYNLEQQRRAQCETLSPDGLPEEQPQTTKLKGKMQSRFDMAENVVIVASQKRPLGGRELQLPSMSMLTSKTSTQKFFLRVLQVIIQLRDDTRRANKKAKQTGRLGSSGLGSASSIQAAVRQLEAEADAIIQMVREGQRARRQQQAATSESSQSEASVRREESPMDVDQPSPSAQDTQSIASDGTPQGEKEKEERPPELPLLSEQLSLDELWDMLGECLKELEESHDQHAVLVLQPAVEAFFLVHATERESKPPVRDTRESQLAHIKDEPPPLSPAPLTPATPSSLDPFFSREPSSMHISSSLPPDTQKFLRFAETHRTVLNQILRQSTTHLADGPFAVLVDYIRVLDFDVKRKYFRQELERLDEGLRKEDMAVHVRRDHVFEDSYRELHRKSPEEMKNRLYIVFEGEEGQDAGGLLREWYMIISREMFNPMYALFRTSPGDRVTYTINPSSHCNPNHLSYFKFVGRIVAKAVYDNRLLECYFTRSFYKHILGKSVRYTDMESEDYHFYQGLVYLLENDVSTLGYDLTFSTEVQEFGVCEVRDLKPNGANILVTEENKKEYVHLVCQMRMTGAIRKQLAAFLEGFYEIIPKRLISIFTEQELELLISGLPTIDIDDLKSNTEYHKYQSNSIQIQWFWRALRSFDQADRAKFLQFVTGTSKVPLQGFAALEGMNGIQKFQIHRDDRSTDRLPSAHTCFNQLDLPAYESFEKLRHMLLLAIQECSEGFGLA

[12] = target: Proteasome activator complex subunit 3 (Homo sapiens) (UniProt P61289); assay: Binding affinity to PSME3 in human NCI-H23 cells at 1 uM by mass spectrometry based pull down assay; assay type: cell-based
[13] = target: Kelch-like ECH-associated protein 1 (Homo sapiens) (UniProt Q14145); assay: Binding affinity to KEAP1 in human NCI-H358 cells at 1 uM by mass spectrometry based pull down assay; assay type: cell-based
[14] = target: Aldehyde dehydrogenase family 16 member A1 (Homo sapiens) (UniProt Q8IZ83); assay: Binding affinity to ALDH16A1 in human NCI-H358 cells at 1 uM by mass spectrometry based pull down assay; assay type: cell-based
Method in brief: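 NCI-H23 or NCI-H358 cells were grown and lysed. Lysates were incubated overnight at 4 °C with 1 μM biotinylated covalent probe or DMSO, then pulled down on streptavidin beads. Proteins were run on polyacrylamide gels and stained with Coomassie. Bands were excised, digested and identified by mass spectrometry.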

[15] = target: Heterogeneous nuclear ribonucleoprotein U (Homo sapiens) (UniProt Q00839); assay: Binding affinity to HNRNPU in human NCI-H23 cells at 1 uM by mass spectrometry based pull down assay; assay type: cell-based
[16] = target: Eukaryotic translation initiation factor 6 (Homo sapiens) (UniProt P56537); assay: Binding affinity to EIF6 in human NCI-H23 cells at 1 uM by mass spectrometry based pull down assay; assay type: cell-based
[17] = target: Thioredoxin (Homo sapiens) (UniProt P10599); assay: Binding affinity to TXN in human NCI-H23 cells at 1 uM by mass spectrometry based pull down assay; assay type: cell-based
Chain of Thioredoxin (Homo sapiens) (P10599 whole entry): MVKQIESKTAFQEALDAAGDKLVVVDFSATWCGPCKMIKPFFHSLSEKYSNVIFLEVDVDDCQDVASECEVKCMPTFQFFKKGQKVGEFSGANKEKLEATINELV

[18] = target: T1, 80S Ribosome (Homo sapiens); assay: Binding affinity to RPL10A in human NCI-H358 cells at 1 uM by mass spectrometry based pull down assay; assay type: cell-based
[19] = target: T2, Dual specificity mitogen-activated protein kinase kinase 3 (Homo sapiens) (UniProt P46734); assay: Binding affinity to MAP2K3 in human NCI-H23 cells at 1 uM by mass spectrometry based pull down assay; assay type: cell-based
T2 sequence (whole entry): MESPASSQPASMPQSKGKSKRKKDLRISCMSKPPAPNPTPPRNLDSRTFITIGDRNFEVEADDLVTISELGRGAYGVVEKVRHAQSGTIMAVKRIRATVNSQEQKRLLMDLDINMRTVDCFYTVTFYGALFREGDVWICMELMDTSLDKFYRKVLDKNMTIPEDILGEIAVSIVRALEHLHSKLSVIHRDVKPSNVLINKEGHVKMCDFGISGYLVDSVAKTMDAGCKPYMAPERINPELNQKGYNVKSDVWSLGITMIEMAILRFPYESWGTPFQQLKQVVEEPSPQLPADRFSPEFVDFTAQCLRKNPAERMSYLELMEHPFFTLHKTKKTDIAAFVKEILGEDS

[20] = target: Src substrate cortactin (Homo sapiens) (UniProt Q14247); assay: Binding affinity to CTTN in human NCI-H358 cells at 1 uM by mass spectrometry based pull down assay; assay type: cell-based
[21] = target: Deaminated glutathione amidase (Homo sapiens) (UniProt Q86X76); assay: Binding affinity to NIT1 in human NCI-H23 cells at 1 uM by mass spectrometry based pull down assay; assay type: cell-based
[22] = target: Large ribosomal subunit protein bL12m (Homo sapiens) (UniProt P52815); assay: Binding affinity to MRPL12 in human NCI-H358 cells at 1 uM by mass spectrometry based pull down assay; assay type: cell-based
[23] = target: Protein arginine N-methyltransferase 5 (Homo sapiens) (UniProt O14744); assay: Binding affinity to PRMT5 in human NCI-H23 cells at 1 uM by mass spectrometry based pull down assay; assay type: cell-based
[24] = target: Cyclin-dependent kinase 20 / CCRK (Homo sapiens) (UniProt Q8IZL9); assay: Inhibition of CCRK in human SKCO1 cells at 1 uM after 4 hrs using biotin labeled DLKPANLLISASGQLK probe by mass-spectrometric analysis relative to control
Chain of Cyclin-dependent kinase 20 / CCRK (Homo sapiens) (Q8IZL9 whole entry, looked up): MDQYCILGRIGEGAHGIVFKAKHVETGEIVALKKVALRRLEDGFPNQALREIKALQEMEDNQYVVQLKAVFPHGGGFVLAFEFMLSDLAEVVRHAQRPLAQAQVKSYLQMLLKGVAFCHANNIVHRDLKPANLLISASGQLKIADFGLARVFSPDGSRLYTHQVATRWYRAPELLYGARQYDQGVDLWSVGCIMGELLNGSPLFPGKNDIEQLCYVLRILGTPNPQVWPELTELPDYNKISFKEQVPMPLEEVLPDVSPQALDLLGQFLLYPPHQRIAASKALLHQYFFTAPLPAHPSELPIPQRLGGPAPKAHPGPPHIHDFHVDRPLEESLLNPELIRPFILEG

Question: Which Activity [1] does the source give for C=CC(=O)Nc1ccccc1Nc1nc(Nc2ccc(N3CCN(CCOCCOCCOCCNC(=O)CCCC[C@@H]4SC[C@@H]5NC(=O)N[C@@H]54)CC3)cc2)ncc1Cl here?
Answer: Active

Question: What about the Activity [2] of the same compound?
Answer: Active

Question: And the Activity [3]?
Answer: Active

Question: And the Activity [4]?
Answer: Active

Question: And the Activity [5]?
Answer: Active

Question: And the Activity [6]?
Answer: Active

Question: What about the Activity [7] of the same compound?
Answer: Active

Question: What about the Activity [8] of the same compound?
Answer: Active

Question: What about the Activity [9] of the same compound?
Answer: Active

Question: And the Activity [10]?
Answer: Active

Question: And the Activity [11]?
Answer: Active

Question: And the Activity [12]?
Answer: Active

Question: And the Activity [13]?
Answer: Active

Question: And the Activity [14]?
Answer: Active

Question: And the Activity [15]?
Answer: Active

Question: What about the Activity [16] of the same compound?
Answer: Active

Question: What about the Activity [17] of the same compound?
Answer: Active

Question: And the Activity [18]?
Answer: Active

Question: And the Activity [19]?
Answer: Active

Question: What about the Activity [20] of the same compound?
Answer: Active

Question: What about the Activity [21] of the same compound?
Answer: Active

Question: What about the Activity [22] of the same compound?
Answer: Active

Question: And the Activity [23]?
Answer: Active

Question: With C=CC(=O)Nc1ccccc1Oc1nc(Nc2cnn(CCOC)c2)ncc1Cl as the compound, how does the inhibition [24] read?
Answer: -9%
